ChEMBL document CHEMBL1157870, “Synthesis of 3-((2,4-dichlorophenoxy)methyl)-1,2,4-triazolo(thiadiazoles and thiadiazines) as anti-inflammatory and molluscicidal agents” (Eur J Med Chem, 2010)

How the values were obtained:
[1] = system: Rattus norvegicus; test: Antiinflammatory activity against carrageenan-induced paw edema in po dosed rat administered 1 hr before carrageenan challenge assessed after 1 hr; type: functional
In short: (§1)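 Rats of about 200 g dosed orally; 1 h later, 1 mg carrageenan in […] physiological solution injected subplantar into the hind left paw. Paw volume measured hourly for 4 h by plethysmometer, dipping the paw in 0.45% saline. Read-out is % change in paw volume versus baseline, given as % inhibition of oedema ± S.E. Indomethacin served as reference.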

[2] = system: Rattus norvegicus; test: Antiinflammatory activity against carrageenan-induced paw edema in po dosed rat administered 1 hr before carrageenan challenge assessed after 2 hrs; type: functional; in short: as §1
[3] = system: Rattus norvegicus; test: Antiinflammatory activity against carrageenan-induced paw edema in po dosed rat administered 1 hr before carrageenan challenge assessed after 3 hrs; type: functional; in short: as §1
[4] = system: Rattus norvegicus; test: Antiinflammatory activity against carrageenan-induced paw edema in po dosed rat administered 1 hr before carrageenan challenge assessed after 4 hrs; type: functional; in short: as §1
[5] = system: Biomphalaria alexandrina; test: Molluscicidal activity against Biomphalaria alexandrina assessed as mortality at 10 ppm after 24 hrs; type: organism-based; settings: in vivo
In short: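 Compounds dissolved with a few drops of Tween 20 and 2 mL DMSO, then diluted with untreated Nile raw water to 1, 5 or 10 ppm in aerated glass jars. Ten snails per concentration held 24 h at 25 °C. Mean number killed over three repeats recorded. Controls received Tween 20/DMSO in water; Bayluscide served as reference. Follows WHO guidelines, modified.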

For `Clc1ccc(OCc2nn3c(COc4ccc(Cl)cc4Cl)nnc3s2)c(Cl)c1`, the “inhibition (INH)” value [1] was 26.95%, the “inhibition (INH)” value [2] was 48.4% and the “inhibition (INH)” value [3] was 63.15%. The “inhibition (INH)” value [4] was 58.48%.

For `Clc1ccc(OCc2nnc3snnn23)c(Cl)c1`, the Activity [5] was “Toxic”, the “inhibition (INH)” value [1] was 70.78% and the “inhibition (INH)” value [2] was 94.8%. The “inhibition (INH)” value [3] was 108.482% and the “inhibition (INH)” value [4] was 74.03%.

In the case of `Clc1ccc(OCc2nnc3n2N=C(c2cc4ccccc4o2)/C(=C/c2cn(-c4ccccc4)nc2-c2cc4ccccc4o2)S3)c(Cl)c1`, the “inhibition (INH)” value [1] is reported as 29.71%, the “inhibition (INH)” value [2] is reported as 41.32% and the “inhibition (INH)” value [3] is reported as 59.66%. The “inhibition (INH)” value [4] was 35.78%.

With `Nn1c(S)nnc1COc1ccc(Cl)cc1Cl` the Activity [5] was “Toxic”, the “inhibition (INH)” value [1] was 50% and the “inhibition (INH)” value [2] was 60.3%. For the same compound, the “inhibition (INH)” value [3] was 102.8511% and the “inhibition (INH)” value [4] was 81.75%.

With `Clc1ccc(OCc2nnc3n2N=C(c2ccccc2)CS3)c(Cl)c1` the “inhibition (INH)” value [1] was 27.66%, the “inhibition (INH)” value [2] was 45.62% and the “inhibition (INH)” value [3] was 60.42%. The “inhibition (INH)” value [4] was 48.51%.

In the case of `O=[N+]([O-])c1ccc(-c2nn3c(COc4ccc(Cl)cc4Cl)nnc3s2)c([N+](=O)[O-])c1`, the “inhibition (INH)” value [1] is reported as 32.16%, the “inhibition (INH)” value [2] is reported as 66.06% and the “inhibition (INH)” value [3] is reported as 68.04%. The “inhibition (INH)” value [4] was 63.95%.

`COc1ccc(-c2nn3c(COc4ccc(Cl)cc4Cl)nnc3s2)cc1` was tested, and the “inhibition (INH)” value [1] was 26.75%, the “inhibition (INH)” value [2] was 46.22% and the “inhibition (INH)” value [3] was 56.34%. For the same compound, the “inhibition (INH)” value [4] was 44.34%.

For `Clc1ccc(OCc2nnc3sc(-c4ccco4)nn23)c(Cl)c1`, the “inhibition (INH)” value [1] was 51.38%, the “inhibition (INH)” value [2] was 54.62% and the “inhibition (INH)” value [3] was 99.24%. For the same compound, the “inhibition (INH)” value [4] was 93.97%.

With `COc1ccc2c(c1)c(CC(=O)O)c(C)n2C(=O)c1ccc(Cl)cc1` [INDOMETHACIN] the “inhibition (INH)” value [1] was 24.8%, the “inhibition (INH)” value [2] was 20.97% and the “inhibition (INH)” value [3] was 26.29%. For the same compound, the “inhibition (INH)” value [4] was 20.19%.

For `O=C(Nc1ccc([N+](=O)[O-])cc1Cl)c1cc(Cl)ccc1O` [NICLOSAMIDE], the Activity [5] was “Toxic”.
